Some results are limits rather than exact numbers.

The test system of experiment [1] is Plasmodium falciparum. Kind of experiment: Antimalarial activity against Plasmodium falciparum 3D7 infected-erythrocytes after 72 hrs by SYBR green fluorescence method. It is filed as functional, organism-based. The following applies: 3D7, 72 h. Put shortly: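 P. falciparum 3D7 grown in erythrocytes at 4% hematocrit in RPMI 1640 with 20 mM HEPES, 32 mM NaHCO3, 10% Albumax II. Serial dilutions added to phenol red-free culture at 0.5% starting parasitemia, in triplicate, for 72 h at 37 °C. Lysis buffer with saponin, Triton X and SYBR Green I then added for 1 h at room temperature. Fluorescence read as parasite growth, and IC50 derived.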

For experiment [2], the target named is T1, Aminopeptidase N (Plasmodium falciparum FcB1/Columbia, UniProt O96935).
T1 sequence (O96935 whole entry): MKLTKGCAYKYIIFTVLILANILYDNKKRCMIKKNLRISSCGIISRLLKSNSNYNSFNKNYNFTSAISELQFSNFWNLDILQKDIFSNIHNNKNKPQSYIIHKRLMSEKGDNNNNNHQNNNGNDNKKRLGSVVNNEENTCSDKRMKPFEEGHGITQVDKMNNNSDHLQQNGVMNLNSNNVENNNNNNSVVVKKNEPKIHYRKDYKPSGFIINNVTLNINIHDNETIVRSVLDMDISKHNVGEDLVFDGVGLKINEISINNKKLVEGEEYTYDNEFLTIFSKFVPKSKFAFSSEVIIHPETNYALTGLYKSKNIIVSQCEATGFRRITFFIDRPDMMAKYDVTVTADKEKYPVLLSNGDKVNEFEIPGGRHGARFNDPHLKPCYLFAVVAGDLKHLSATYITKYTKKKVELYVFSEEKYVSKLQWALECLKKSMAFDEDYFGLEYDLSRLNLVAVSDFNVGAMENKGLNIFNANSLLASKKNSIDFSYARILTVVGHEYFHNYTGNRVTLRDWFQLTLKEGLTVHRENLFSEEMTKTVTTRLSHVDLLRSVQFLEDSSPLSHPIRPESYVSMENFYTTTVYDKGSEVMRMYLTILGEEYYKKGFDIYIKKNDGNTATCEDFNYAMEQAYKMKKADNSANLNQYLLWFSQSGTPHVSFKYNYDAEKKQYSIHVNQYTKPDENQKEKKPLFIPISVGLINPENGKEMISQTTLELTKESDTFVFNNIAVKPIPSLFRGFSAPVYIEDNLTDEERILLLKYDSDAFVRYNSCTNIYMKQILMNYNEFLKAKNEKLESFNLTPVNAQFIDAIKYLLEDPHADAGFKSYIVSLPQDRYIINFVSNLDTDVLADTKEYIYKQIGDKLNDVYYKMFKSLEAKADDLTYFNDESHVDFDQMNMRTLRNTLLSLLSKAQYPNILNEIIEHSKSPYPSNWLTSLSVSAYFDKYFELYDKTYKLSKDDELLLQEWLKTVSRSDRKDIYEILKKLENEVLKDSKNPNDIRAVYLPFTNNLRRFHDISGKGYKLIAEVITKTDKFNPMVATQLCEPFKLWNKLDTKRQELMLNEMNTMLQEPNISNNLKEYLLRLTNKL
Kind of experiment: Inhibition of Plasmodium falciparum recombinant M1-aminopeptidase expressed in Escherichia coli after 40 mins uisng fluorogenic substrate L-Leucyl-7-amido-40-methylcoumarin by fluorescence spectrophotometry. Put shortly: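 Recombinant PfA-M1 expressed in E. coli, 0.9 nM, in 50 mM HEPES pH 7.5, 100 mM NaCl, 0.1% Triton X-100. Ki by Dixon plots (1/rate vs [I]) and secondary plots vs 1/[S]. Competitive mode checked with a/v vs i plots.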

A word on the IC50: it is the point on the concentration scale where inhibition reaches its midpoint. A higher IC50 goes with lower potency. In experiment [1], `CC(C)C[C@H](NC(=O)[C@@H](O)[C@H](N)Cc1ccc(OCc2ccccc2)cc1)C(=O)O` gave an IC50 of 29 µM.
Same read-out and setting: the value for `COc1ccc(C[C@@H](N)[C@H](O)C(=O)N[C@@H](CC(C)C)C(=O)O)cc1` was 6.4 µM.
In general, Ki refers to the dissociation constant of the complex between target and ligand, obtained from inhibition or displacement. Take `CCCC[C@H](NC(=O)[C@@H](O)[C@H](N)Cc1ccccc1)C(=O)O`: in experiment [2] (read-out: Ki), the Ki was found to be 0.9 µM.
Same read-out and setting: the value for `N[C@H](Cc1ccccc1)[C@H](O)C(=O)N[C@@H](CCCCNC(=O)OCc1ccccc1)C(=O)O` was 1.45 µM.
On to `CC(C)C[C@H](NC(=O)[C@@H](O)[C@H](N)Cc1ccc2ccccc2c1)C(=O)O`, for which the Ki in experiment [2] (read-out: Ki) is 3 µM. For the same compound, in experiment [1], the half-inhibitory concentration (IC50) was > 50 µM.
The matching figures for `CCCC[C@@H](N)[C@H](O)C(=O)N[C@@H](CC(C)C)C(=O)O`: 5.3 µM and > 50 µM.
For `CC(C)C[C@H](NC(=O)[C@@H](O)[C@H](N)CC(C)C)C(=O)O`, the Ki entry in experiment [2] is listed as “Not Active”. In addition, in experiment [1], the IC50 was > 50 µM.
The matching figures for `CC(C)C[C@H](NC(=O)[C@@H](O)[C@H](N)Cc1ccc(-c2ccccc2)cc1)C(=O)O`: “Not Active” and > 50 µM.
The matching figures for `CC(C)C[C@H](NC(=O)[C@@H](O)[C@H](N)C(c1ccccc1)c1ccccc1)C(=O)O`: “Not Active” and > 50 µM.
Consider `CC(C)C[C@H](NC(=O)[C@@H](O)[C@H](N)Cc1ccccc1)C(=O)O` [UBENIMEX], for which, in experiment [1], the IC50 stood at 3.2 µM.

These data come from ChEMBL document CHEMBL1687941 (J Med Chem, 2011).
